# Results pooled from the literature.
# Lines come from different studies, so protocols differ.
# Target: Serine/threonine-protein kinase LATS2 (LATS2, Homo sapiens, UniProt Q9NRM7)
# Residues used in one study (Q9NRM7 1-1088): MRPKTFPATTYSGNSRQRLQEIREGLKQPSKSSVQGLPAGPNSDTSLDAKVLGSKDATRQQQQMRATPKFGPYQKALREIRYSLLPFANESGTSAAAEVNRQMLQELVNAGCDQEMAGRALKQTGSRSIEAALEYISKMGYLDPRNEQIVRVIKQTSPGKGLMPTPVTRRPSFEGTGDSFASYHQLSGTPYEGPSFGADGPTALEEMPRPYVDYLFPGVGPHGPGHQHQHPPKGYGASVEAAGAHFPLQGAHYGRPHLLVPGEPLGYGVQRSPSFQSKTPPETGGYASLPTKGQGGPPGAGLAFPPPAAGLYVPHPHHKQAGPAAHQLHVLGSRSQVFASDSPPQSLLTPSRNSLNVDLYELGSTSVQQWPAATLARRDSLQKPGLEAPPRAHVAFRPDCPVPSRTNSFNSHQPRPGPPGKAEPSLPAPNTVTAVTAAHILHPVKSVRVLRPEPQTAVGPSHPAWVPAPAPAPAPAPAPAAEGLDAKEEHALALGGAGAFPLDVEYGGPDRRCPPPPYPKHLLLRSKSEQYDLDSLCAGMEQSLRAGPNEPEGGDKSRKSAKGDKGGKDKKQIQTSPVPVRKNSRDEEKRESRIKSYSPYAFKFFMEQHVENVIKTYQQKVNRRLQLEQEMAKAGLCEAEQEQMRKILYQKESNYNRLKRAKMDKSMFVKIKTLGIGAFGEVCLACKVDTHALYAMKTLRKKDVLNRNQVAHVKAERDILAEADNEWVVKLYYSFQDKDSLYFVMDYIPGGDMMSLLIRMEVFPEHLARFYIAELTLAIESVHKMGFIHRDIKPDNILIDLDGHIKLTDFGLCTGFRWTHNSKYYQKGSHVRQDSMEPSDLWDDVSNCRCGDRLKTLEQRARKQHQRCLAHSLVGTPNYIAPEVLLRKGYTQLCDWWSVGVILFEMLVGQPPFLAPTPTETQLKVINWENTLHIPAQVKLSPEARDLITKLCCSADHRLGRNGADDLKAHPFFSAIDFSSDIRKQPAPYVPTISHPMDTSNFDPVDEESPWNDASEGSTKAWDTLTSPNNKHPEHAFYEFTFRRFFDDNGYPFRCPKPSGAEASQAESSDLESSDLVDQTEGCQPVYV
Structure (SMILES),test,conditions,remaining binding
Cn1nc(C(=O)NCc2ccc(C(=O)O)cc2)cc1-c1ccc2[nH]ccc2c1,"cell-free assay, competition with immobilised ligand",0.1 µM,100%
Cc1cnc(Nc2ccc(C(=O)N3CCC(N4CCCC4)CC3)cc2)nc1-c1cc2ccccc2s1,"binding, competition with immobilised ligand",1 µM,44%
Cc1nc(C2CCN(C(=O)c3ccc(OC(F)(F)F)cc3N)CC2)c2ncc(N3CCN(C)CC3)cc2n1,"cell-free assay, competition with immobilised ligand",1 µM,100%
CN(CCCC(F)(F)F)c1nccc(-c2cnn3ncccc23)n1,binding,1 µM,100%
c1cncc(-c2cccc(Nc3nccc(NC4CCCCC4)n3)c2)c1,"binding, competition with immobilised ligand",10 µM,12%
COc1ncc2cc3ccccc3nc2c1C#N,"cell-free assay, competition with immobilised ligand",5 µM,90%
C[C@@H]1CCN(c2nccc(-c3cnn4ncccc34)n2)C1,binding,1 µM,93%
O=C(NCC1CCOCC1)c1n[nH]cc1NC(=O)c1c(F)cccc1F,"binding, competition with immobilised ligand",1 µM,87%
COc1cc(-c2cn(C3CCc4ccccc4N(CC(F)(F)F)C3=O)nn2)ccc1-n1ccc(C)n1 (centres unmarked),"cell-free assay, competition with immobilised ligand",1 µM,69%
COc1cnc(Nc2cccc(S(N)(=O)=O)c2)nc1N1CCN(c2ccccc2)CC1,"binding, competition with immobilised ligand",1 µM,74%
COc1ccnn2ncc(-c3ccnc(N(C)C)n3)c12,binding,1 µM,100%
O=C(NCCCN1CCOCC1)c1ccc(Nc2nccc(-c3cc4ccccc4s3)n2)cc1,"binding, competition with immobilised ligand",1 µM,100%
C[C@H](c1ccc(F)cc1)N(Cc1cccc(C(=O)O)c1)C(=O)c1cnc2ccccc2c1,"cell-free assay, competition with immobilised ligand",1 µM,64%
COc1cnc(Nc2cccc(S(N)(=O)=O)c2)nc1N1CCN(c2ccccc2)C(=O)C1,"binding, competition with immobilised ligand",1 µM,100%
CN(C)c1nccc(-c2cnn3ncccc23)n1,binding,1 µM,64%
NS(=O)(=O)c1cc(NC(=O)Cc2ccccc2)ccc1Oc1cccc(Cl)c1,"cell-free assay, competition with immobilised ligand",1 µM,94%
CN(C)c1ncc(F)c(-c2cnn3ncccc23)n1,binding,1 µM,72%
O=C(c1ccc(Nc2ncc(Cl)c(-c3cc4ccccc4s3)n2)cc1)N1CCC(N2CCCC2)CC1,"binding, competition with immobilised ligand",1 µM,15%
CC1CCCN1c1nccc(-c2cnn3ncccc23)n1 (centres unmarked),binding,1 µM,100%
CN(C)CC#Cc1ccc(OCCCc2sc(N3CCc4cccc(C(=O)Nc5nc6ccccc6s5)c4C3)nc2C(=O)O)c(F)c1,"cell-free assay, competition with immobilised ligand",1 µM,95%
